Source: ChEMBL document CHEMBL1124739, “Selective class III antiarrhythmic agents. 1 Bis(arylalkyl)amines” (J Med Chem, 1990)
“And” between values parts separate entries of the source, which are not always exact repeats. Equal entries are not always repeated.

Assays:
Cavia porcellus [1] = organism: Cavia porcellus; assay: The degree of cardiac depression produced by a concentration of 10 E-4 M was determined in guinea pig; assay type: functional
How it was run: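 Cardiac depression was measured at 10⁻⁴ M in the isolated guinea pig left atrial preparation and taken as an index of class I activity.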

Cavia porcellus [2] = organism: Cavia porcellus; assay: Concentration required to prolong the effective refractory period (ERP) by 25% in isolated guinea pig left atria; assay type: functional
How it was run: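 Isolated guinea pig left atria were studied by the extrastimulus technique. The molar concentration raising ERP by 25% (ED25) was determined. Values are the mean of two similar determinations, ±4%.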

[3] = Oral bioavailability in man; assay type: ADME, organism-based; settings: human, in vivo
Cavia porcellus [4] = organism: Cavia porcellus; assay: Maximum rate of depolarization (MRD) during phase 0 in guinea pig right papillary muscle was determined at concentration 2 x 10E-5 M; assay type: functional, Muscle tissue
How it was run: (§1)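 Isolated guinea pig right papillary muscle exposed to the concentration given in each line. Action potential duration was read at 50% and 90% repolarization, and phase 0 maximum rate of depolarization (MRD) was also recorded. Values are means ± SD of 30 or 31 observations from three preparations, compared with control by t test.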

Cavia porcellus [5] = organism: Cavia porcellus; assay: Action potential duration (APD50) repolarization in guinea pig right papillary muscle was determined at concentration 5 x 10E-8 M; assay type: functional, Muscle tissue; how it was run: as §1
Cavia porcellus [6] = organism: Cavia porcellus; assay: Action potential duration (APD50) repolarization in guinea pig right papillary muscle was determined at concentration 10E-6 M; assay type: functional, Muscle tissue; how it was run: as §1
Cavia porcellus [7] = organism: Cavia porcellus; assay: Action potential duration (APD90) repolarization in guinea pig right papillary muscle was determined at concentration 5 x 10E-9 M; assay type: functional, Muscle tissue; how it was run: as §1
Cavia porcellus [8] = organism: Cavia porcellus; assay: Maximum rate of depolarization (MRD) during phase 0 in guinea pig right papillary muscle was determined at concentration 5 x 10E-8 M; assay type: functional, Muscle tissue; how it was run: as §1
[9] = Distribution coefficient at pH 7.4; assay type: physicochemical; settings: octanol/water
Cavia porcellus [10] = organism: Cavia porcellus; assay: Maximum rate of depolarization (MRD) during phase 0 in guinea pig right papillary muscle was determined at concentration 10E-6 M; assay type: functional, Muscle tissue; how it was run: as §1
Cavia porcellus [11] = organism: Cavia porcellus; assay: Action potential duration (APD90) repolarization in guinea pig right papillary muscle was determined at concentration 10E-6 M; assay type: functional, Muscle tissue; how it was run: as §1
Cavia porcellus [12] = organism: Cavia porcellus; assay: Action potential duration (APD90) repolarization in guinea pig right papillary muscle was determined at concentration 5 x 10E-8 M; assay type: functional, Muscle tissue; how it was run: as §1
Cavia porcellus [13] = organism: Cavia porcellus; assay: Action potential duration (APD50) repolarization in guinea pig right papillary muscle was determined at concentration 2 x 10E-5 M; assay type: functional, Muscle tissue; how it was run: as §1
Cavia porcellus [14] = organism: Cavia porcellus; assay: Maximum rate of depolarization (MRD) during phase 0 in guinea pig right papillary muscle was determined at concentration 5 x 10E-9 M; assay type: functional, Muscle tissue; how it was run: as §1
[15] = Oral bioavailability in dog; assay type: ADME, organism-based, Canis lupus familiaris; settings: in vivo
Cavia porcellus [16] = organism: Cavia porcellus; assay: Action potential duration (APD50) repolarization in guinea pig right papillary muscle was determined at concentration 5 x 10E-9 M; assay type: functional, Muscle tissue; how it was run: as §1

SMILES | Cardiac depression (Cavia porcellus [1]) | ED25 (Cavia porcellus [2]) | also measured
CN(CCOc1ccc(CC(N)=O)cc1)CCc1ccc(NS(C)(=O)=O)cc1 | 7% | 10 µM | –
COC(=O)c1ccc(OCCN(C)CCc2ccc(NS(C)(=O)=O)cc2)cc1 | 47% | 4.1 µM | –
CN(CCOc1ccc(C(N)=O)cc1)CCc1ccc(NS(C)(=O)=O)cc1 | 7% | 1.5 µM | –
CN(CCSc1ccc(NS(C)(=O)=O)cc1)CCc1ccc(NS(C)(=O)=O)cc1 | 21% | 0.3 µM | –
CN(CCCCc1ccc(NS(C)(=O)=O)cc1)CCc1ccc(NS(C)(=O)=O)cc1 | 32% | 67 µM | –
CN(CCOc1cccc(C(N)=O)c1)CCc1ccc(NS(C)(=O)=O)cc1 | 3% | 0.82 µM | –
CN(CCOC(c1ccccc1)c1ccc(NS(C)(=O)=O)cc1)CCc1ccc(NS(C)(=O)=O)cc1 (configuration not stated) | 35% | 12 µM | –
CN(CCOc1cccc(NS(C)(=O)=O)c1)CCc1ccc(NS(C)(=O)=O)cc1 | 9% | 3 µM | –
CN(CCCc1ccc(NS(C)(=O)=O)cc1)CCc1ccc(NS(C)(=O)=O)cc1 | 23% | 2.7 µM | –
CN(CCOc1ccc(S(N)(=O)=O)cc1)CCc1ccc(NS(C)(=O)=O)cc1 | 7% | 2.2 µM | –
CCN(CC)C(=O)c1ccc(OCCN(C)CCc2ccc(NS(C)(=O)=O)cc2)cc1 | 9% | 32 µM | –
CN(CCOc1ccc(NS(C)(=O)=O)cc1Cl)CCc1ccc(NS(C)(=O)=O)cc1 | 16% | 18 µM | –
CN(CCc1ccc(NS(C)(=O)=O)cc1)CCc1ccc(NS(C)(=O)=O)cc1 | 20% | 2 µM | –
Cc1ccc(NS(C)(=O)=O)c(OCCN(C)CCc2ccc(NS(C)(=O)=O)cc2)c1.Cl | 24% | 17 µM | –
CN(CCCCOc1ccc(NS(C)(=O)=O)cc1)CCc1ccc(NS(C)(=O)=O)cc1.Cl | 23% | 40 µM | –
Cc1ccc(OCCN(C)CCc2ccc(NS(C)(=O)=O)cc2)c(C(N)=O)c1.Cl | 22% | 1 µM | –
CNC(=O)Nc1ccc(OCCN(C)CCc2ccc(NS(C)(=O)=O)cc2)cc1.Cl | 0% | 70 µM | –
CN(CCOc1ccccc1NS(C)(=O)=O)CCc1ccc(NS(C)(=O)=O)cc1.Cl | 19% | 2.5 µM | –
CN(CCOc1ccc(C(F)(F)F)cc1)CCc1ccc(NS(C)(=O)=O)cc1.Cl | 30% | 90 µM | –
CNC(=O)c1ccc(OCCN(C)CCc2ccc(NS(C)(=O)=O)cc2)cc1.Cl | 5% | 1.5 µM | –
CN(CCCOc1ccc(NS(C)(=O)=O)cc1)CCc1ccc(NS(C)(=O)=O)cc1.Cl | 44% | 20 µM | –
CN(CCOc1ccc(C(=O)N2CCOCC2)cc1)CCc1ccc(NS(C)(=O)=O)cc1.Cl | 15% | 20 µM | –
CN(CCOc1ccc(NS(C)(=O)=O)cc1)CCc1ccc(NS(C)(=O)=O)cc1 [DOFETILIDE] | 0% | 0.13 µM | bioavailability [3]: 100%; MRD (Cavia porcellus [4]): 273 V s-1; APD50 (Cavia porcellus [5]): 197 ms; APD50 (Cavia porcellus [6]): 223 ms; APD90 (Cavia porcellus [7]): <209 ms and <273 ms; MRD (Cavia porcellus [8]): 273 V s-1; logD [9]: 0.96; MRD (Cavia porcellus [10]): 269 V s-1; APD90 (Cavia porcellus [11]): 288 ms; APD90 (Cavia porcellus [12]): 246 ms; APD50 (Cavia porcellus [13]): 209 ms; MRD (Cavia porcellus [14]): 261 V s-1; bioavailability [15]: 72%; APD50 (Cavia porcellus [16]): 170 ms
CC(C)NCC(O)c1ccc(NS(C)(=O)=O)cc1 (configuration not stated) [SOTALOL] | 5% | 200 µM | –
